The source of these data is PMC10092221 (Journal of Clinical Pharmacology, 2022).

The conditions of series [1]: itraconazole 200 mg daily; cited from earlier work.
A short description of series [2]: Capmatinib/CMN288 pharmacokinetics, inhibition cohort. The class given is in vivo, human (healthy subjects). As to conditions: inhibition cohort, healthy subjects, plasma. A digest of the protocol:
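Inhibition cohort of healthy subjects (n = 27): a single fasted oral 200 mg dose on day 1, then a 4-day washout. Itraconazole 200 mg was given daily on days 5–14, and 200 mg test compound was dosed 1 h after the sixth itraconazole dose (day 10). Plasma was sampled serially to 96 h after each dose and assayed by validated LC-MS/MS (LLOQ ≈1.0 ng/mL). Test/reference ratios are antilogged point estimates with 2-sided 90%CIs.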

Series [3] in a line: Capmatinib/CMN288 pharmacokinetics, induction cohort. As to conditions: induction cohort, healthy subjects, plasma. The class given is in vivo, human (healthy subjects). The method, boiled down:
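Healthy subjects (induction cohort, n = 26) received a single fasted oral 400 mg dose on day 1, then a 4-day washout. Rifampicin 600 mg was given daily on days 5–13, with 400 mg test compound coadministered with the sixth dose on day 10. Serial plasma was drawn to 72 h after each dose and frozen <–70°C. Parent and metabolite were measured by validated LC-MS/MS (LLOQ ≈1.0 ng/mL). Ratios are antilogged 90%CIs.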

Setting [4] is: single oral capmatinib 200 mg + itraconazole 200 mg/day.
Setting [5] is: single oral capmatinib 200 mg alone.
[6] abbreviates: single oral capmatinib 400 mg + rifampicin 600 mg/day.
[7] abbreviates: single oral capmatinib 400 mg alone.

As for `Cc1nnc2n1-c1ccc(Cl)cc1C(c1ccccc1Cl)=NC2` [triazolam], the “Increase in exposure with itraconazole regimen” value in series [1] is reported as 27 fold.
For the compound `CNC(=O)c1ccc(-c2nn3c(Cc4ccc5ncccc5c4)cnc3[nH]c2=O)cc1F` [CMN288], in series [2] (setting [4]), the “CMN288 AUCinf, geometric mean (geometric CV%)” value (“CMN288 AUCinf … (geometric CV%)” for short) was 4290 (42.3) ng · h/mL; the “CMN288 AUCinf, mean (CV%)” value was 4600 (35.7) ng · h/mL; the “CMN288 AUClast, geometric mean (geometric CV%)” value (“CMN288 AUClast … (geometric CV%)” for short) is 4260 (43.2) ng · h/mL; the “CMN288 AUClast, mean (CV%)” value was 4570 (36.0) ng · h/mL. Further, in series [2] (setting [4]), the “CMN288 Cmax, geometric mean (geometric CV%)” value (from here on “CMN288 Cmax … (geometric CV%)”) was 590 (63.8) ng/mL; the “CMN288 Cmax, mean (CV%)” value is given as 682 (50.8) ng/mL; the “CMN288 tmax, median (range)” value is recorded as 2.00 (0.983–4.01) h; the “MR (AUCinf), metabolite-to-parent drug ratio, mean (CV%)” value was 0.572 (25.1). In addition, in series [2] (setting [4]), the “MR (AUClast), metabolite-to-parent drug ratio, mean (CV%)” value is reported as 0.570 (25.6) and the “MR (Cmax), metabolite-to-parent drug ratio, mean (CV%)” value is 0.462 (29.2). In addition, in series [2] (setting [5]), the “CMN288 AUCinf … (geometric CV%)” value is 3640 (36.6) ng · h/mL; the “CMN288 AUCinf, mean (CV%)” value was 3870 (35.5) ng · h/mL; the “CMN288 AUClast … (geometric CV%)” value is 3580 (37.6) ng · h/mL; the “CMN288 AUClast, mean (CV%)” value is listed as 3810 (36.2) ng · h/mL. Further, in series [2] (setting [5]), the “CMN288 Cmax … (geometric CV%)” value is listed as 665 (48.7) ng/mL; the “CMN288 Cmax, mean (CV%)” value was 736 (47.0) ng/mL; the “CMN288 tmax, median (range)” value was 1.01 (0.968–6.02) h; the “MR (AUCinf), metabolite-to-parent drug ratio, mean (CV%)” value is 0.699 (25.4). For the same compound, in series [2] (setting [5]), the “MR (AUClast), metabolite-to-parent drug ratio, mean (CV%)” value is listed as 0.685 (27.5) and the “MR (Cmax), metabolite-to-parent drug ratio, mean (CV%)” value is 0.533 (30.5). Besides, in series [3] (setting [6]), the “CMN288 AUCinf … (geometric CV%)” value is recorded as 5110 (31.9) ng · h/mL; the “CMN288 AUCinf, mean (CV%)” value is 5360 (32.1) ng · h/mL; the “CMN288 AUClast … (geometric CV%)” value is given as 5070 (32.3) ng · h/mL; the “CMN288 AUClast, mean (CV%)” value is recorded as 5320 (32.5) ng · h/mL. In series [3] (setting [6]), the “CMN288 Cmax … (geometric CV%)” value was 1570 (39.8) ng/mL; the “CMN288 Cmax, mean (CV%)” value is 1690 (38.1) ng/mL; the “CMN288 tmax, median (range)” value is recorded as 0.998 (0.924–3.00) h; the “MR (AUCinf), metabolite-to-parent drug ratio, mean (CV%)” value is 1.37 (26.0). Besides, in series [3] (setting [6]), the “MR (AUClast), metabolite-to-parent drug ratio, mean (CV%)” value is 1.35 (25.0) and the “MR (Cmax), metabolite-to-parent drug ratio, mean (CV%)” value is 1.17 (28.9). Besides, in series [3] (setting [7]), the “CMN288 AUCinf … (geometric CV%)” value is 7420 (28.4) ng · h/mL; the “CMN288 AUCinf, mean (CV%)” value is given as 7710 (30.1) ng · h/mL; the “CMN288 AUClast … (geometric CV%)” value is given as 7310 (28.4) ng · h/mL; the “CMN288 AUClast, mean (CV%)” value was 7600 (30.2) ng · h/mL. Also, in series [3] (setting [7]), the “CMN288 Cmax … (geometric CV%)” value is 1500 (41.4) ng/mL; the “CMN288 Cmax, mean (CV%)” value was 1610 (39.2) ng/mL; the “CMN288 tmax, median (range)” value is reported as 0.994 (0.957–3.00) h; the “MR (AUCinf), metabolite-to-parent drug ratio, mean (CV%)” value is on record as 0.634 (25.2). Besides, in series [3] (setting [7]), the “MR (AUClast), metabolite-to-parent drug ratio, mean (CV%)” value is reported as 0.627 (25.1) and the “MR (Cmax), metabolite-to-parent drug ratio, mean (CV%)” value is 0.492 (30.8).
